Rows were chosen to be rich in hits. Some 2.4% of all compounds tested hit in one or more screens of this group.
miR122 inh: blocks miR-122 activity in Huh7 sensor cells; Huh7 miR-122 Renilla luciferase sensor, 48 h; neutral wells = 0, positive control = 100; activation (reporter increase), % at 12.5 µM; hit rate 0.3% among 340,000; AID 602342;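 active = mean replicate activation score at least 90 and every replicate individually at or above 90; inconclusive = only one of the two criteria met; inactive = neither criterion met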;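 also: higher luciferase means less miR-122 activity so hits act as miR-122 inhibitors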
Rtt109 HAT inh: inhibitors of Candida albicans Rtt109/Vps75 histone acetyltransferase | hit rate 0.16% among 330,000 | inhibition, % at 34.9 µM | AID 540336 | Q5AAJ8 | purified Rtt109/Vps75, ThioGlo CoA-SH fluorescence, 4 h;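 active = inhibition of at least 50% in every replicate; inconclusive = best replicate reaches 50% inhibition but some replicates fall short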
INS-1E GSIS act: GLuc luminescence reporter in INS-1E cells, primary screen for activators of glucose-dependent secretion of insulin; INS-1E GLuc reporter insulin secretion, 2-3 h; activation, % at 16.6 µM; hit rate 0.61% among 370,000; AID 743287;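 active = lowest replicate activation of at least 40%, so every replicate reaches that level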
HIV Env fusion: blocks HIV Env-driven cell-cell fusion | HeLa-JRFL Env/CEM21 cell fusion, luciferase | inhibition, % at 12.3 µM | hit rate 1.1% among 360,000;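 active = mean replicate inhibition score of at least 50 and every replicate individually at or above 50; inconclusive = only one of the two criteria met; inactive = mean below 50 and not all replicates reaching 50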
dFosB activator: mouse delta FosB homodimer activation; purified delta FosB, TAMRA-CDK5 oligo fluorescence polarization; percent of positive-control signal above neutral wells; hit rate 0.99% among 340,000; activation, % at 25 µM;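 active = mean activation above about 17%, with every replicate also reaching it, limit read from the data, passing the limit was not always enough; inconclusive = only one of the two conditions met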
Target sequence (P13346 whole entry, looked up): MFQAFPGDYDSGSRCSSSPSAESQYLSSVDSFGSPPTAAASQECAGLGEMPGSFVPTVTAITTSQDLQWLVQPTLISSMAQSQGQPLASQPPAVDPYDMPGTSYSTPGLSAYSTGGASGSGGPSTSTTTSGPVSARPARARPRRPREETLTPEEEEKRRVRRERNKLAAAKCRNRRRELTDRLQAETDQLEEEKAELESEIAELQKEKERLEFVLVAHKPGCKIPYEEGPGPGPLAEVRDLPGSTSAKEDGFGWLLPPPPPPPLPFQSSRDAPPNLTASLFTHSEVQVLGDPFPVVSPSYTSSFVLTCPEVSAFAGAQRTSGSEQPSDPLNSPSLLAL
Cneo AK release: Cryptococcus neoformans lysis via adenylate kinase release | lysis activity, % at 15 µM | C. neoformans lysis, adenylate kinase release luminescence, 4 h; normalised: neutral wells 0, clomiphene wells 100 | hit rate 0.2% among 360,000;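 active = mean lysis activity across replicates of at least 80%, whatever share of replicates individually reach that level; inactive = mean lysis activity below 80%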
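Test system: log-phase Cryptococcus neoformans yeast cells; Quantity: yeast cell density of 5 × 10^6 cells/mL; Buffer or medium: YPD; Doses: single compound concentration per well; Timing: 4 h at 37 °C static, read 1 h later; Measured by: AK luminescence; Read-out basis: lysis from increased AK signal; Control set: Clomiphene as positive control.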
Hits are given with their value; . = inactive; ? = inconclusive; / = no result shown; [ ] = remark or other dose.

SMILES	miR122 inh	Rtt109 HAT inh	INS-1E GSIS act	HIV Env fusion	dFosB activator	Cneo AK release
Cc1ccc(N(Cc2ccco2)C(=O)c2ccc(N3CCCCC3)c([N+](=O)[O-])c2)cc1	164.5	.	.	.	.	.
O=C(CSc1nc2ccccc2c(=O)n1Cc1ccco1)NCc1ccccc1	.	.	/	.	.	.
Cc1noc(C)c1NC(=O)N(C)C[C@H]1Oc2ccc(NS(=O)(=O)c3cn(C)cn3)cc2CC(=O)N([C@H](C)CO)C[C@H]1C	.	/	.	.	/	102.4
COc1cccc(-c2ccc([C@@H]3[C@H]4CN(C(=O)C5CCC5)CC(=O)N4[C@H]3CO)cc2)c1	/	/	.	/	/	/
Cc1cc(C(=O)CSc2ncnc3ccccc23)c(C)n1C1CC1	.	.	.	.	.	.
O=C(NCC1CCCCC1)[C@@H]1[C@@H](CO)[C@@H]2Cn3c(ccc(-c4ccccc4F)c3=O)[C@H]1N2	.	/	.	/	/	.
COc1cc2c(cc1OC)-c1cc(N3CCc4ccccc43)nc(=O)n1CC2	/	.	43	.	.	/
C[C@H](CO)N1C[C@H](C)[C@@H](CN(C)CC2CCCCC2)Oc2ccc(NS(C)(=O)=O)cc2CC1=O	.	/	.	.	/	.
CO[C@@H]1CN(C)C(=O)c2cc(NS(C)(=O)=O)ccc2OC[C@@H](C)N(Cc2ccccc2)C[C@@H]1C	.	/	.	.	/	.
COc1ccc2c3c([nH]c2c1)[C@H](CO)N(C(=O)CN1CCOCC1)CC31CN(C(=O)NC(C)C)C1	/	/	.	/	/	/
Cn1nc(CC(=O)Nc2ccc(N3CCN(C(=O)OC(C)(C)C)CC3)cc2)c2ccccc2c1=O	.	.	/	?	21.4	.
CCc1nn(CC(=O)NCCCN(CC)Cc2ccccc2)c(=O)c2cc3sccc3n12	.	.	/	.	.	.
C[C@@H]1CCCCO[C@@H](CN(C)S(=O)(=O)c2ccc(F)cc2)[C@@H](C)CN([C@@H](C)CO)C(=O)c2cc(NS(=O)(=O)c3ccc(F)cc3)ccc2O1	.	/	.	.	/	104.1
CC(C)NC(=O)Nc1ccc2c(c1)CC(=O)N(C)C[C@H](C)[C@H](CN(C)C)O2	/	/	.	/	/	/
CC(C)NC(=O)Nc1ccc2c(c1)C(=O)N(C)C[C@H](C)[C@@H](CN(C)C(=O)OC(C)(C)C)O2	/	/	.	/	/	/
Cc1cc(CN2C(=O)c3ccccc3C2=O)no1	.	57	.	.	.	.
Cn1nc(-c2ccccn2)nc2c(=O)n(C)c(=O)nc1-2	.	.	.	68.0	.	.
C[C@@H]1CCCCO[C@@H](CN(C)C(=O)Nc2ccc3c(c2)OCO3)[C@H](C)CN([C@H](C)CO)C(=O)c2cc(NC(=O)Nc3cccc4ccccc34)ccc2O1	/	/	.	/	/	/
COc1ccc(NC(=O)Nc2ccc3c(c2)C(=O)N([C@@H](C)CO)C[C@H](C)[C@H](CN(C)Cc2ccccc2)OCCCC[C@H](C)O3)cc1	.	/	.	86.0[16.7 µM]	/	.
O=C(NC1CCCCCCC1)C1CCN(c2nc3ccccc3o2)CC1	.	.	/	75.2	.	.
CC1Cc2cc(-c3csc(NC(=O)Cc4cccs4)n3)ccc2N1S(C)(=O)=O (stereo not given)	.	.	.	74.6	.	.
CCC(CO)[n+]1c(C)cc(/C=C2\Sc3ccccc3N2Cc2ccccc2)cc1C (stereo not given)	.	/	.	/	24	.
C[C@@H]1CN([C@@H](C)CO)S(=O)(=O)c2ccc(-c3cncnc3)cc2O[C@H]1CN(C)C(=O)C1CC1	.	/	.	.	/	/
COCC(=O)Nc1ccc2c(c1)C(=O)N(C)C[C@H](OC)[C@H](C)CN(Cc1ccccc1)[C@@H](C)CO2	.	/	.	.	/	.
NS(=O)(=O)c1ccc(NC(=S)N2CCN(Cc3ccc(Cl)c(Cl)c3)CC2)cc1	.	.	.	.	.	/
SMILES	miR122 inh	Rtt109 HAT inh	INS-1E GSIS act	HIV Env fusion	dFosB activator	Cneo AK release
C[C@H]1CN([C@@H](C)CO)C(=O)Cc2cc(NS(=O)(=O)c3cccs3)ccc2O[C@H]1CN(C)S(=O)(=O)c1cccs1	.	/	.	.	/	/
CCOC(=O)c1c(NC(=O)CSc2nnc(CNc3ccc(Cl)cc3)o2)sc(C)c1C	.	.	/	64.9	.	.
C[C@@H]1CN([C@H](C)CO)C(=O)CCCn2cc(nn2)CO[C@H]1CN(C)Cc1ccc2c(c1)OCCN2C	.	/	.	/	/	.
O=C(CN(Cc1ccccc1)S(=O)(=O)c1ccc(F)cc1)NCc1ccccn1	/	.	.	.	.	.
C[C@@H]1CN([C@@H](C)CO)C(=O)c2cc(/C=C/c3ccccc3)cnc2O[C@@H]1CN(C)Cc1ccc2c(c1)OCO2	.	/	.	.	/	.
CCCCOC(=O)n1c(=O)oc2cc(S(=O)(=O)N3CCCCC3)ccc21	.	.	.	56.5	.	.
O=C1C(=O)N(c2nccs2)C(c2ccccc2)/C1=C(\O)c1ccc2c(c1)OCCO2 (stereo not given)	/	.	/	/	.	.
COc1ccccc1NC(=O)N[C@@H]1CC[C@H](CCn2cc(-c3ccccc3OC)nn2)O[C@H]1CO	/	/	.	.	/	107
CCOC(=O)[C@@H]1[C@H]2COc3ccc(Br)cc3[C@@H]2N2C(=O)N(c3ccc(C(F)(F)F)cc3)C(=O)[C@@]12C	/	.	.	66.2	.	.
OC[C@@H]1[C@@H](c2ccc(C#CC3CCCC3)cc2)[C@H]2CN(CCC(F)(F)F)CCCCN12	.	/	170	/	/	.
COc1ccc(/C=C2\SC(=S)N(CCC(=O)NCCc3ccc(O)cc3)C2=O)cc1	.	.	.	.	38.4	.
CCSCCc1nnc(NC(=O)Nc2cccc(C(F)(F)F)c2)s1	/	/	.	70	.	/
Cc1noc(C)c1NC(=O)Nc1ccc2c(c1)C(=O)N([C@@H](C)CO)C[C@H](C)[C@@H](CN(C)C(=O)Nc1c(C)noc1C)O2	.	/	.	.	/	.
CN(C)CC(=O)N[C@H]1CC[C@@H](CCNC(=O)C2CCC2)O[C@H]1CO	/	/	.	.	/	.
C[C@@H]1CN([C@@H](C)CO)C(=O)c2cccc(NC(=O)Nc3ccc(C(F)(F)F)cc3)c2O[C@H]1CN(C)S(C)(=O)=O	.	/	.	/	/	.
O=C(Nc1cccc(-c2cc3ccccc3oc2=O)c1)c1ccc(Br)o1	/	.	.	/	.	.
CCOc1cccc(C(=O)Nc2ccc(NC(=O)c3cc4ccccc4o3)c(OC)c2)c1	.	.	.	.	.	.
C[C@@H]1CN([C@@H](C)CO)C(=O)c2cc(Br)cnc2O[C@@H]1CN(C)C(=O)C1CCC1	.	/	.	.	/	/
Cc1csc(-c2nc3ccccc3n2C(C(=O)NC(C)(C)C)c2ccccc2)c1 (stereo not given)	/	/	.	56.9	/	/
Cc1[nH]n(-c2cccc3ccccc23)c(=O)c1/C=N/NC(=O)c1cccc([N+](=O)[O-])c1	.	.	.	59	.	.
Cc1ccsc1/C=N\Nc1cn[nH]c(=O)c1Cl	.	.	.	56.0	.	/
CCCn1nc(C(=O)NC2CCCC2)c2ccccc2c1=O	.	.	58	/	.	.
CO[C@H]1CN(C)C(=O)c2cc(C#N)ccc2OCC[C@@H]2CC[C@@H](OC)[C@@H](CN(C)C(=O)[C@@H]1C)O2	/	/	.	.	/	.
COCC(=O)N1CC2(C1)[C@@H](c1ccc(-c3ccccc3)cc1)[C@H](CO)N2C(C)=O	/	/	.	/	/	/
